The text below walks through data of ChEMBL document CHEMBL4266015, “Scaffold Ranking and Positional Scanning Identify Novel Neurite Outgrowth Promoters with Nanomolar Potency” (2018).

Holding throughout (assay type): functional, Hippocampal neurone
A short description of test [1]: Induction of neurite outgrowth in rat hippocampal neurons assessed as neurite total length at 31.25 ng/ml after 48 hrs relative to control. Summed up:
(§1)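 E18 rat hippocampal neurons were plated on PDL at 1800 cells/well in NbActive4, adhered 2 h, then treated with compound prediluted in medium at 4× final for 48 h. Cells were fixed, stained for βIII-tubulin, imaged and auto-traced. Mean neurite total length is a percentage of DMSO vehicle wells on the same plate. ML-7 was the positive control and plates with Z-factor >0.5 were accepted.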

A short description of test [2]: Induction of neurite outgrowth in rat hippocampal neurons assessed as neurite total length at 250 ng/ml after 48 hrs relative to control. Summed up:
as §1

The nature of test [3]: Induction of neurite outgrowth in rat hippocampal neurons assessed as neurite total length at 125 ng/ml after 48 hrs relative to control. Summed up:
as §1

Test [4] in a line: Induction of neurite outgrowth in rat hippocampal neurons assessed as neurite total length at 62.5 ng/ml after 48 hrs relative to control. Summed up:
as §1

Test [5] in a line: Induction of neurite outgrowth in rat hippocampal neurons assessed as neurite total length at 500 ng/ml after 48 hrs relative to control. Summed up: as §1
Test [6] in a line: Induction of neurite outgrowth in rat hippocampal neurons assessed as neurite total length at 15.625 ng/ml after 48 hrs relative to control. Summed up: as §1
Test [7] can be described thus: Induction of neurite outgrowth in rat hippocampal neurons assessed as neurite total length after 48 hrs. Summed up:
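Dissociated E18 rat hippocampal neurons were seeded on PDL-coated plates at 1800 cells/well in NbActive4 and allowed to adhere 2 h. Compounds were prediluted in medium at 4× final and added, then cells were grown 48 h (2 DIV). Wells were fixed, immunostained for βIII-tubulin and imaged by automated tracing. ED200% and ED300% values were linearly interpolated from dose-response curves of mean neurite total length.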

Take `CC(C)CCCCN1C(=S)N(CCCC[C@H]2CNC(CCCCc3ccccc3)=N2)C[C@H]1CC(C)C`: the Activity in test [1] came to 145.3%; in test [2], 265.6%; in test [3], 237.1%; in test [4], 194.1%; in test [5] it was 239.9%; in test [6], 127.4%.

For the molecule `S=C1N(CCCC[C@H]2CNC(C3CCCC3)=N2)C[C@@H](c2ccccc2)N1CCC1CCCCC1`, the Activity in test [1] amounted to 251.5%; in test [2], 232.4%; in test [3], 261.9%; in test [4], 260.5%; in test [5] it was 185.9%; in test [6] it was 182.3%. Besides, in test [7], the ED200 stood at 7 nM. In test [7], the ED300 is 91 nM.

Take `CC(C)CCCCN1C(=S)N(CCCC[C@H]2CNC(CCCCc3ccccc3)=N2)C[C@H]1c1ccccc1`: the Activity in test [1] worked out at 170.2%; in test [2], 253.9%; in test [3] it was 259.1%; in test [4], 172.4%; in test [5] it was 225.1%; in test [6], 113.8%.

Regarding `S=C1N(CCCC[C@H]2CNC(CCCCc3ccccc3)=N2)C[C@@H](c2ccccc2)N1CCCC1CCCCC1`, the Activity in test [1] was 208.9%; in test [2], 221.8%; in test [3] it was 254.2%; in test [4], 251.6%; in test [5] it was 183.5%; in test [6], 143.7%.

For the molecule `CCC(C)CC1=N[C@@H](CCCCN2C[C@@H](C)N(CCC3CCC(C)CC3)C2=S)CN1` (stereo partly drawn), the Activity in test [1] is recorded as 134.9%; in test [2], 266.7%; in test [3] it was 166.2%; in test [4], 150%; in test [5] it was 293.6%; in test [6], 97.33%.

In the case of `CCC(C)CC1=N[C@@H](CCCCN2C[C@@H](c3ccccc3)N(CCCC3CCCCC3)C2=S)CN1` (stereo partly drawn), the Activity is 200.8% in test [1]; 221.9% in test [2]; 245.5% in test [3]; 257.2% in test [4]; 228.1% in test [5]; 139% in test [6].

As to `CC(C)CCCCN1C(=S)N(CCCC[C@H]2CNC(CC3CCCC3)=N2)C[C@H]1c1ccccc1`, the Activity in test [1] worked out at 234.3%; in test [2], 277.9%; in test [3], 249.2%; in test [4] it was 279.6%; in test [5], 273%; in test [6], 173.9%.

Regarding `C[C@@H]1CN(CCCC[C@H]2CNC(CCCCc3ccccc3)=N2)C(=S)N1CCCC1CCCCC1`, the Activity in test [1] was 122.1%; in test [2], 246.6%; in test [3], 209.7%; in test [4] it was 122%; in test [5] it was 242.7%; in test [6] it was 100.8%.

For `CC(C)C[C@@H]1CN(CCCC[C@H]2CNC(C3CCCC3)=N2)C(=S)N1CCC1CCCCC1`, the Activity is on record as 256.5% in test [1]; 277.2% in test [2]; 282.9% in test [3]; 271% in test [4]; 248.7% in test [5]; 194.9% in test [6]. In test [7], the ED200 is 4 nM. Also, the ED300 in test [7] was over 543 nM.

As for `CC1CCC(CCN2C(=S)N(CCCC[C@H]3CNC(CCCCc4ccccc4)=N3)C[C@H]2C)CC1` (stereo partly drawn), the Activity in test [1] was 101.9%; in test [2], 237.6%; in test [3], 70.33%; in test [4], 117.7%; in test [5], 296.9%; in test [6] it was 88.36%.

With `CCC(C)C1=N[C@@H](CCCCN2C[C@@H](c3ccccc3)N(CC3CCC(C)CC3)C2=S)CN1` (stereo partly drawn), the Activity in test [1] came out at 256.2%; in test [2], 255.9%; in test [3], 301.9%; in test [4], 296.7%; in test [5], 279.8%; in test [6], 190%. The ED200 in test [7] was found to be 5 nM. In addition, the ED300 in test [7] stood at 54 nM.

Take `CC(C)CCCCN1C(=S)N(CCCC[C@H]2CNC(CC3CCCC3)=N2)C[C@H]1C`: the Activity came to 137.9% in test [1]; 264.8% in test [2]; 213.9% in test [3]; 175.9% in test [4]; 323.7% in test [5]; 113.8% in test [6].

On to `CCC(C)C1=N[C@@H](CCCCN2C[C@@H](CC(C)C)N(CC3CCC(C)CC3)C2=S)CN1` (stereo partly drawn), for which the Activity came out at 216.3% in test [1]; 236% in test [2]; 268.2% in test [3]; 253.6% in test [4]; 264.4% in test [5]; 131.1% in test [6]. In addition, in test [7], the ED200 is 10 nM. The ED300 in test [7] worked out at 53 nM.

As to `CCC(C)CC1=N[C@@H](CCCCN2C[C@@H](c3ccccc3)N(CCCCC(C)C)C2=S)CN1` (stereo partly drawn), the Activity in test [1] is on record as 179.4%; in test [2], 265.8%; in test [3], 263.7%; in test [4], 252.8%; in test [5], 276.3%; in test [6] it was 121.4%.

As to `CC1CCC(CN2C(=S)N(CCCC[C@H]3CNC(C4CCCC4)=N3)C[C@H]2C)CC1` (stereo partly drawn), the Activity in test [1] is 128.3%; in test [2], 257.3%; in test [3], 230.7%; in test [4] it was 168.1%; in test [5], 322.3%; in test [6], 94.61%. Also, the ED200 in test [7] amounted to 130 nM. In addition, the ED300 in test [7] was determined as 282 nM.

Consider `CC(C)C[C@@H]1CN(CCCC[C@H]2CNC(CCCCc3ccccc3)=N2)C(=S)N1CCCC1CCCCC1`, for which the Activity amounted to 135.5% in test [1]; 267.3% in test [2]; 200.8% in test [3]; 199.3% in test [4]; 246.8% in test [5]; 114% in test [6].

With `CC1CCC(CN2C(=S)N(CCCC[C@H]3CNC(C4CCCC4)=N3)C[C@H]2c2ccccc2)CC1` (stereo partly drawn), the Activity was 271.9% in test [1]; 270.8% in test [2]; 286.2% in test [3]; 305.6% in test [4]; 229.6% in test [5]; 251% in test [6]. Besides, the ED200 in test [7] is on record as 2 nM. Also, the ED300 in test [7] is over 520 nM.

As for `CC(C)C[C@@H]1CN(CCCC[C@H]2CNC(C3CCCC3)=N2)C(=S)N1CC1CCC(C)CC1` (stereo partly drawn), the Activity in test [1] was determined as 255.4%; in test [2], 238.5%; in test [3] it was 311.6%; in test [4], 253.6%; in test [5] it was 263%; in test [6] it was 169.9%. Moreover, in test [7], the ED200 is 4 nM. For the same molecule, the ED300 in test [7] is on record as 25 nM.

Turning to `CC(C)CCCCN1C(=S)N(CCCC[C@H]2CNC(CCCCc3ccccc3)=N2)C[C@H]1C`, the Activity in test [1] was found to be 100.5%; in test [2] it was 257.3265%; in test [3], 160.4%; in test [4], 124.2%; in test [5], 346.7%; in test [6] it was 116.4%.

With `CCC(C)CC1=N[C@@H](CCCCN2C[C@@H](C)N(CCCC3CCCCC3)C2=S)CN1` (stereo partly drawn), the Activity worked out at 121.4% in test [1]; 246.1% in test [2]; 196.1% in test [3]; 142.6% in test [4]; 357.5% in test [5]; 102.3% in test [6].

As for `C[C@@H]1CN(CCCC[C@H]2CNC(CC3CCCC3)=N2)C(=S)N1CCCC1CCCCC1`, the Activity is on record as 157.6% in test [1]; 245.7679% in test [2]; 250.7% in test [3]; 188% in test [4]; 304.4% in test [5]; 104.7% in test [6].

As for `CCC(C)CC1=N[C@@H](CCCCN2C[C@@H](CC(C)C)N(CCCCC(C)C)C2=S)CN1` (stereo partly drawn), the Activity in test [1] is on record as 179.8%; in test [2], 258.7%; in test [3] it was 254%; in test [4], 222.6%; in test [5], 239.5%; in test [6], 122.8%.

Regarding `CCC(C)CC1=N[C@@H](CCCCN2C[C@@H](C)N(CCCCC(C)C)C2=S)CN1` (stereo partly drawn), the Activity in test [1] is 115.6%; in test [2] it was 209.2%; in test [3], 169.1%; in test [4], 155%; in test [5] it was 323.0821%; in test [6], 92.45%.

For the molecule `CCC(C)CC1=N[C@@H](CCCCN2C[C@@H](CC(C)C)N(CCCC3CCCCC3)C2=S)CN1` (stereo partly drawn), the Activity is recorded as 178.9% in test [1]; 253.1% in test [2]; 252.9% in test [3]; 261.9% in test [4]; 264.0755% in test [5]; 158.9% in test [6].
